Measured values reported in publication PMC5741288 (Pain Reports, 2016).

Assays:
[1] = tested on: heat-evoked pain; type: in vivo, healthy men
Summary of the method: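 In part 1 (single oral tablets, 1–225 mg, or placebo), heat pain detection and tolerance were measured with a 9 × 9 mm Peltier thermode on the volar forearm, to a 52 °C cutoff. Cold and von Frey mechanical pain thresholds were added in part 1b, with ratings on a 0–11 scale. Testing ran predose, 4 and 8 h, days 2, 4 and 6, and follow-up.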

[2] = cited from earlier work
[3] = tested on: complete Freund's adjuvant–evoked thermal hyperalgesia; details: rat; cited from earlier work

## CC(C)(O)c1ccccc1-c1ccc2[nH]c(/C=C/c3ccc(C(F)(F)F)cc3)nc2c1 [JNJ-39439335, trans-2-(2-{2-[2-(4-Trifluoromethyl-phenyl)-vinyl]-1H-benzimidazol-5-yl}-phenyl)-propan-2-ol]
[1]; effect of treatment
  Heat pain detection threshold, heat pain tolerance, and heat pain latency: clear, consistent dose-related increases
[1]; healthy human participants (discussion)
  Mechanical pain detection threshold: no effect
[1]; part 1
  Dose levels at which mean HPT increased from predose to postdose: ≥ 2 mg
  Doses at which most participants reached the HPD cutoff temperature (52°C): ≥ 30 mg
[1]; part 1b, 15- to 225-mg dose range
  Cold pain detection threshold: No clear separation from placebo and no clear dose-related effect
[1]; part 1b, all dose levels tested (15 to 225 mg), predose to postdose
  Mean heat pain latency: Increases in mean heat pain latency values
[2]; rat and dog
  Safety margins in 4-week toxicology studies: acceptable safety margins
[2]; rat, most sensitive animal species
  AUC24h at the no-observed-adverse-effect level dose: 10,700 ng·h·mL^−1
[3]
  Complete Freund's adjuvant–evoked thermal hyperalgesia: significantly attenuated
